As a reminder, the IC50 is the concentration needed to halve the response being measured. Usually Ki stands for the dissociation constant of the complex between target and ligand, obtained from inhibition or displacement. A lower Ki goes with tighter binding.

The values that follow come from ChEMBL document CHEMBL2029200, “Discovery of a novel melanin concentrating hormone receptor 1 (MCHR1) antagonist with reduced hERG inhibition” (Bioorg Med Chem Lett, 2012).

Activity calls are given as the source filed them. The calls are words filed in the database; no cut-off is given here.

In test [1] the target is T1, Voltage-gated inwardly rectifying potassium channel KCNH2 (Homo sapiens, UniProt Q12809). The test is described as follows: Inhibition of human Erg expressed in HEK293 cells assessed as rubidium efflux after 4 hrs by atomic absorbance spectrometric analysis.
T1 sequence (Q12809 whole entry): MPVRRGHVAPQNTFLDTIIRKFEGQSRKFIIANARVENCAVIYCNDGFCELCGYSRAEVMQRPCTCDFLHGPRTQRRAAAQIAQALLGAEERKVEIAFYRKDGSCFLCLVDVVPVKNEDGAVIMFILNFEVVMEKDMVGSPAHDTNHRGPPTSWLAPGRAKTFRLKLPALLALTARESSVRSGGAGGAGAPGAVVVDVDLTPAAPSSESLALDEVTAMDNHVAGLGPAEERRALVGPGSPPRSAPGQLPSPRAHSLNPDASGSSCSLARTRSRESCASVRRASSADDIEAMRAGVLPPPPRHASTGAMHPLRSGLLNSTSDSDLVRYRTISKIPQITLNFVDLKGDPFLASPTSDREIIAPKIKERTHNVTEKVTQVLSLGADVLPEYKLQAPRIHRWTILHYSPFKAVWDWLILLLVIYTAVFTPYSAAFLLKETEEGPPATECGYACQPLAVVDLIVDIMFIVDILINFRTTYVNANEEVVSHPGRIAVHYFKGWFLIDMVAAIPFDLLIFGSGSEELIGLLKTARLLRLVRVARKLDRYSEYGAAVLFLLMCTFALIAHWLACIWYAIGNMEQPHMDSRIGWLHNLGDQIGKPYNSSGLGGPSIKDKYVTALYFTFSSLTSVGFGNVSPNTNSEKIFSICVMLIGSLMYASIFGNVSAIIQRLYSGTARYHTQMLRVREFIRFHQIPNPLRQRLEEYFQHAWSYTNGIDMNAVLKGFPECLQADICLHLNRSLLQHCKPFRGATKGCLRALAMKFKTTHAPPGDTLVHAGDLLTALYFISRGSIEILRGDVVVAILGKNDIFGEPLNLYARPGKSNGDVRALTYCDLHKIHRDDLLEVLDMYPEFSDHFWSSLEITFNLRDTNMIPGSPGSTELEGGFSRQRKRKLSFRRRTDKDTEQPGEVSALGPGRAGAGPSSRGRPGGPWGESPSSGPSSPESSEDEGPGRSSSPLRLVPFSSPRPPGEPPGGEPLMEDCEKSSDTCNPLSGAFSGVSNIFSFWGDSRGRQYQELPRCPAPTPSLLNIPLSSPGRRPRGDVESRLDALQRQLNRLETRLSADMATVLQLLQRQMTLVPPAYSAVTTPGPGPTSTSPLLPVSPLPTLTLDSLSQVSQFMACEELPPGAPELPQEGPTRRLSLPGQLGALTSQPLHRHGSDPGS
The target of test [2] is Melanin-concentrating hormone receptor 1 (Homo sapiens, UniProt Q99705). Description: Displacement of [125I]-MCH from MCHR1 after 2 hrs by scintillation counting. In short, it runs like this: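 Competition binding on MCHR1 membrane preparation with 125I-MCH tracer. Compound diluted in 50 mM Tris pH 7.4, 10 mM MgCl2, 2.5 mM EDTA, 0.2% BSA. Incubation 2 h at 37 °C with shaking. Bound and free ligand separated by vacuum filtration through BSA-pretreated filter plates. Filters washed 4 times in Hepes/NaCl/BSA buffer, then counted by scintillation.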
Chain of Melanin-concentrating hormone receptor 1 (Q99705 whole entry): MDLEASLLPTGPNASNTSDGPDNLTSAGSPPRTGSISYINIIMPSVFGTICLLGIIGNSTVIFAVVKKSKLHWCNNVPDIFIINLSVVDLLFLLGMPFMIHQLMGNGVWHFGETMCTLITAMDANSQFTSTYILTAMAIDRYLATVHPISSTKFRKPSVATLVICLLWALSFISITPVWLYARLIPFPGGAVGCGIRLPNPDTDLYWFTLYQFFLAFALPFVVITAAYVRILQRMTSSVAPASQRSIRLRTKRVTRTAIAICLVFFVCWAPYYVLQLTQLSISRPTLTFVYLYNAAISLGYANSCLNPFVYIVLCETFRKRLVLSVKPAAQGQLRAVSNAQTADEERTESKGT

A further test relates to Mus musculus. Description: Antiobesity activity in high fat diet-fed C57BL/6 mouse assessed as reduction in body weight at 3 mg/kg, po daily measured up to day 137 relative to control. The class given is functional, organism-based. Details: dose 3 mg/kg.
Test [3] deals with T1, Voltage-gated inwardly rectifying potassium channel KCNH2. The test is described as follows: Binding affinity to human Erg.

Consider `C[C@H]1c2c([nH]c3ccc(C(F)(F)F)cc23)C[C@H]2CCN(CCCC3CCOCC3)C[C@@H]21`, for which the IC50 in test [1] stood at 30 nM.

For the compound `C[C@H]1c2c([nH]c3ccc(C(F)(F)F)cc23)C[C@H]2CCN(CCCC3(C(=O)O)CCOCC3)C[C@@H]21`, the values for the IC50 in test [2] and in test [1] were 40 nM and 300 nM, respectively. On to `CC(C)CC(N(C)C)C1(c2ccc(Cl)cc2)CCC1` (stereo not given), for which the result in the test with Mus musculus was Active. As to `N=C(c1ccc(C(=O)Nc2ccc(Cl)cc2C(=O)Nc2ccc(Cl)cn2)cc1)N1CCCC(C(=O)O)C1` (stereo not given), the Ki in test [3] was more than 10000 nM.
